Test system: Fibroblast
Test: Multiplex assay against human fibroblast
Format: toxicity, cell-based
Method in brief: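 Values for tubulin, mitochondrial-mass and membrane-permeability phenotypes are per cents of cells with healthy nuclei. These cells were identified by CellPathfinder machine-learning gating of live cells that had been stained at seeding with Hoechst33342, BioTracker Green Microtubule Cytoskeleton Dye, MitoTracker Red and Annexin V Alexa Fluor 680 and imaged on a CQ1 microscope at 37°C and 5% CO2 after compound addition. The gating first set Hoechst high-intensity objects apart from normal cells, then split normal cells into healthy, pyknosed or fragmented nuclei, and pyknosed cells into mitotic or apoptotic.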

[1] = 12 h, 1 µM, compound concentration 1 uM, replicate 1
[2] = 12 h, 1 µM, compound concentration 1 uM, replicate 2
[3] = 12 h, 10 µM, compound concentration 10 uM, replicate 1
[4] = 12 h, 10 µM, compound concentration 10 uM, replicate 2
[5] = 24 h, 1 µM, compound concentration 1 uM, replicate 1
[6] = 24 h, 1 µM, compound concentration 1 uM, replicate 2
[7] = 24 h, 10 µM, compound concentration 10 uM, replicate 1
[8] = 24 h, 10 µM, compound concentration 10 uM, replicate 2
[9] = 48 h, 1 µM, compound concentration 1 uM, replicate 1
[10] = 48 h, 1 µM, compound concentration 1 uM, replicate 2
[11] = 48 h, 10 µM, compound concentration 10 uM, replicate 1
[12] = 48 h, 10 µM, compound concentration 10 uM, replicate 2

With `Cc1cccc(NC(=O)CN2CCC(c3ccccn3)CC2)c1.Cl.Cl` as the molecule, how does the “Population Apoptotic (%)” value [1] read?
The value was 47%.

And the “Population Fragmented Nuclei (%)” value [1]?
Its value is 16%.

And the “Population Healthy Nuclei (%)” value [1]?
The value was 70%.

And the “Population Hoechst High Intensity Objects (%)” value [1]?
The value was 4%.

And the “Population Membrane Permeable-Phenotype (%)” value [1]?
Its value is 0%.

And the “Population Mitochondria Different-Phenotype (%)” value [1]?
Its value is 6%.

And the “Population Mitotic Cells (%)” value [1]?
Its value is 52%.

What about the “Population Normal (%)” value [1] of the same molecule?
Its value is 95%.

What about the “Population Pyknosed Nuclei (%)” value [1] of the same molecule?
Its value is 12%.

What about the “Population Tubulin-Different-Phenotype (%)” value [1] of the same molecule?
The value was 34%.

And the “Total Cell Count” value [1]?
The value was 140.

And the “Population Apoptotic (%)” value [2]?
The value was 33%.

What about the “Population Fragmented Nuclei (%)” value [2] of the same molecule?
The value was 25%.

And the “Population Healthy Nuclei (%)” value [2]?
Its value is 55%.

And the “Population Hoechst High Intensity Objects (%)” value [2]?
The value was 6%.

What about the “Population Membrane Permeable-Phenotype (%)” value [2] of the same molecule?
Its value is 2%.

And the “Population Mitochondria Different-Phenotype (%)” value [2]?
The value was 5%.

What about the “Population Mitotic Cells (%)” value [2] of the same molecule?
Its value is 66%.

And the “Population Normal (%)” value [2]?
The value was 93%.

What about the “Population Pyknosed Nuclei (%)” value [2] of the same molecule?
The value was 19%.

What about the “Population Tubulin-Different-Phenotype (%)” value [2] of the same molecule?
The value was 35%.

What about the “Total Cell Count” value [2] of the same molecule?
The value was 232.

What about the “Population Apoptotic (%)” value [3] of the same molecule?
Its value is 59%.

What about the “Population Fragmented Nuclei (%)” value [3] of the same molecule?
The value was 8%.

And the “Population Healthy Nuclei (%)” value [3]?
Its value is 78%.

And the “Population Hoechst High Intensity Objects (%)” value [3]?
The value was 10%.

And the “Population Membrane Permeable-Phenotype (%)” value [3]?
The value was 1%.

What about the “Population Mitochondria Different-Phenotype (%)” value [3] of the same molecule?
Its value is 7%.

And the “Population Mitotic Cells (%)” value [3]?
The value was 40%.

And the “Population Normal (%)” value [3]?
Its value is 89%.

What about the “Population Pyknosed Nuclei (%)” value [3] of the same molecule?
The value was 13%.

And the “Population Tubulin-Different-Phenotype (%)” value [3]?
The value was 36%.

What about the “Total Cell Count” value [3] of the same molecule?
The value was 229.

And the “Population Apoptotic (%)” value [4]?
Its value is 34%.

What about the “Population Fragmented Nuclei (%)” value [4] of the same molecule?
Its value is 45%.

What about the “Population Healthy Nuclei (%)” value [4] of the same molecule?
Its value is 30%.

And the “Population Hoechst High Intensity Objects (%)” value [4]?
Its value is 2%.

And the “Population Membrane Permeable-Phenotype (%)” value [4]?
The value was 6%.

And the “Population Mitochondria Different-Phenotype (%)” value [4]?
The value was 10%.

And the “Population Mitotic Cells (%)” value [4]?
The value was 65%.

What about the “Population Normal (%)” value [4] of the same molecule?
Its value is 98%.

And the “Population Pyknosed Nuclei (%)” value [4]?
Its value is 23%.

What about the “Population Tubulin-Different-Phenotype (%)” value [4] of the same molecule?
The value was 56%.

And the “Total Cell Count” value [4]?
The value was 100.

What about the “Population Apoptotic (%)” value [5] of the same molecule?
Its value is 50%.

What about the “Population Fragmented Nuclei (%)” value [5] of the same molecule?
Its value is 18%.

And the “Population Healthy Nuclei (%)” value [5]?
Its value is 70%.

And the “Population Hoechst High Intensity Objects (%)” value [5]?
The value was 2%.

What about the “Population Membrane Permeable-Phenotype (%)” value [5] of the same molecule?
Its value is 0%.

What about the “Population Mitochondria Different-Phenotype (%)” value [5] of the same molecule?
The value was 8%.

What about the “Population Mitotic Cells (%)” value [5] of the same molecule?
The value was 50%.

And the “Population Normal (%)” value [5]?
The value was 97%.

What about the “Population Pyknosed Nuclei (%)” value [5] of the same molecule?
The value was 10%.

And the “Population Tubulin-Different-Phenotype (%)” value [5]?
Its value is 25%.

And the “Total Cell Count” value [5]?
The value was 134.

And the “Population Apoptotic (%)” value [6]?
The value was 40%.

What about the “Population Fragmented Nuclei (%)” value [6] of the same molecule?
The value was 26%.

What about the “Population Healthy Nuclei (%)” value [6] of the same molecule?
Its value is 53%.

And the “Population Hoechst High Intensity Objects (%)” value [6]?
The value was 4%.

And the “Population Membrane Permeable-Phenotype (%)” value [6]?
The value was 4%.

What about the “Population Mitochondria Different-Phenotype (%)” value [6] of the same molecule?
The value was 6%.

What about the “Population Mitotic Cells (%)” value [6] of the same molecule?
The value was 59%.

What about the “Population Normal (%)” value [6] of the same molecule?
The value was 95%.

And the “Population Pyknosed Nuclei (%)” value [6]?
The value was 19%.

And the “Population Tubulin-Different-Phenotype (%)” value [6]?
The value was 30%.

What about the “Total Cell Count” value [6] of the same molecule?
The value was 239.

What about the “Population Apoptotic (%)” value [7] of the same molecule?
Its value is 64%.

And the “Population Fragmented Nuclei (%)” value [7]?
The value was 11%.

And the “Population Healthy Nuclei (%)” value [7]?
Its value is 81%.

What about the “Population Hoechst High Intensity Objects (%)” value [7] of the same molecule?
Its value is 7%.

What about the “Population Membrane Permeable-Phenotype (%)” value [7] of the same molecule?
The value was 0%.

And the “Population Mitochondria Different-Phenotype (%)” value [7]?
The value was 11%.

What about the “Population Mitotic Cells (%)” value [7] of the same molecule?
The value was 35%.

What about the “Population Normal (%)” value [7] of the same molecule?
The value was 92%.

And the “Population Pyknosed Nuclei (%)” value [7]?
Its value is 6%.

What about the “Population Tubulin-Different-Phenotype (%)” value [7] of the same molecule?
Its value is 38%.

What about the “Total Cell Count” value [7] of the same molecule?
The value was 217.

And the “Population Apoptotic (%)” value [8]?
Its value is 42%.

What about the “Population Fragmented Nuclei (%)” value [8] of the same molecule?
Its value is 45%.

What about the “Population Healthy Nuclei (%)” value [8] of the same molecule?
The value was 34%.

What about the “Population Hoechst High Intensity Objects (%)” value [8] of the same molecule?
The value was 0%.

And the “Population Membrane Permeable-Phenotype (%)” value [8]?
Its value is 11%.

What about the “Population Mitotic Cells (%)” value [8] of the same molecule?
Its value is 57%.

What about the “Population Normal (%)” value [8] of the same molecule?
The value was 100%.

What about the “Population Pyknosed Nuclei (%)” value [8] of the same molecule?
The value was 20%.

And the “Population Tubulin-Different-Phenotype (%)” value [8]?
Its value is 50%.

And the “Total Cell Count” value [8]?
Its value is 105.

What about the “Population Apoptotic (%)” value [9] of the same molecule?
Its value is 80%.

And the “Population Fragmented Nuclei (%)” value [9]?
Its value is 25%.

And the “Population Healthy Nuclei (%)” value [9]?
The value was 63%.

And the “Population Hoechst High Intensity Objects (%)” value [9]?
The value was 3%.

What about the “Population Membrane Permeable-Phenotype (%)” value [9] of the same molecule?
The value was 1%.

What about the “Population Mitochondria Different-Phenotype (%)” value [9] of the same molecule?
Its value is 3%.

What about the “Population Mitotic Cells (%)” value [9] of the same molecule?
The value was 20%.

And the “Population Normal (%)” value [9]?
The value was 96%.

What about the “Population Pyknosed Nuclei (%)” value [9] of the same molecule?
Its value is 11%.

What about the “Population Tubulin-Different-Phenotype (%)” value [9] of the same molecule?
The value was 28%.

What about the “Total Cell Count” value [9] of the same molecule?
The value was 138.

What about the “Population Apoptotic (%)” value [10] of the same molecule?
Its value is 60%.

And the “Population Fragmented Nuclei (%)” value [10]?
The value was 31%.

What about the “Population Healthy Nuclei (%)” value [10] of the same molecule?
The value was 55%.

What about the “Population Membrane Permeable-Phenotype (%)” value [10] of the same molecule?
Its value is 4%.

What about the “Population Mitotic Cells (%)” value [10] of the same molecule?
The value was 39%.

What about the “Population Pyknosed Nuclei (%)” value [10] of the same molecule?
Its value is 12%.

And the “Population Tubulin-Different-Phenotype (%)” value [10]?
Its value is 35%.

What about the “Total Cell Count” value [10] of the same molecule?
Its value is 229.

What about the “Population Apoptotic (%)” value [11] of the same molecule?
Its value is 76%.

And the “Population Fragmented Nuclei (%)” value [11]?
Its value is 17%.

What about the “Population Healthy Nuclei (%)” value [11] of the same molecule?
Its value is 75%.

And the “Population Hoechst High Intensity Objects (%)” value [11]?
The value was 7%.

And the “Population Membrane Permeable-Phenotype (%)” value [11]?
The value was 2%.

And the “Population Mitochondria Different-Phenotype (%)” value [11]?
Its value is 5%.

And the “Population Mitotic Cells (%)” value [11]?
The value was 23%.

And the “Population Normal (%)” value [11]?
The value was 92%.

And the “Population Pyknosed Nuclei (%)” value [11]?
Its value is 7%.

And the “Population Tubulin-Different-Phenotype (%)” value [11]?
Its value is 44%.

And the “Total Cell Count” value [11]?
Its value is 238.

And the “Population Apoptotic (%)” value [12]?
Its value is 28%.

What about the “Population Fragmented Nuclei (%)” value [12] of the same molecule?
Its value is 54%.

And the “Population Healthy Nuclei (%)” value [12]?
Its value is 39%.

And the “Population Hoechst High Intensity Objects (%)” value [12]?
The value was 1%.

What about the “Population Mitochondria Different-Phenotype (%)” value [12] of the same molecule?
Its value is 16%.

What about the “Population Mitotic Cells (%)” value [12] of the same molecule?
The value was 71%.

And the “Population Normal (%)” value [12]?
Its value is 98%.

And the “Population Pyknosed Nuclei (%)” value [12]?
The value was 6%.

And the “Population Tubulin-Different-Phenotype (%)” value [12]?
Its value is 61%.

And the “Total Cell Count” value [12]?
Its value is 109.
